From ChEMBL document CHEMBL4145681, “Discovery of Novel Aminotetralines and Aminochromanes as Selective and Competitive Glycine Transporter 1 (GlyT1) Inhibitors” (J Med Chem, 2018)
Activity calls are given as the source filed them. No cut-off for these calls is given here.

Tests used:
[1] = target: T1, Sodium- and chloride-dependent glycine transporter 1 (Homo sapiens, UniProt P48067); experiment: Displacement of [3H]N-Methyl-SSR504734 from human GlyT1c expressed in cell membranes incubated for 1 hr by liquid scintillation spectrometry
T1 sequence (P48067 whole entry): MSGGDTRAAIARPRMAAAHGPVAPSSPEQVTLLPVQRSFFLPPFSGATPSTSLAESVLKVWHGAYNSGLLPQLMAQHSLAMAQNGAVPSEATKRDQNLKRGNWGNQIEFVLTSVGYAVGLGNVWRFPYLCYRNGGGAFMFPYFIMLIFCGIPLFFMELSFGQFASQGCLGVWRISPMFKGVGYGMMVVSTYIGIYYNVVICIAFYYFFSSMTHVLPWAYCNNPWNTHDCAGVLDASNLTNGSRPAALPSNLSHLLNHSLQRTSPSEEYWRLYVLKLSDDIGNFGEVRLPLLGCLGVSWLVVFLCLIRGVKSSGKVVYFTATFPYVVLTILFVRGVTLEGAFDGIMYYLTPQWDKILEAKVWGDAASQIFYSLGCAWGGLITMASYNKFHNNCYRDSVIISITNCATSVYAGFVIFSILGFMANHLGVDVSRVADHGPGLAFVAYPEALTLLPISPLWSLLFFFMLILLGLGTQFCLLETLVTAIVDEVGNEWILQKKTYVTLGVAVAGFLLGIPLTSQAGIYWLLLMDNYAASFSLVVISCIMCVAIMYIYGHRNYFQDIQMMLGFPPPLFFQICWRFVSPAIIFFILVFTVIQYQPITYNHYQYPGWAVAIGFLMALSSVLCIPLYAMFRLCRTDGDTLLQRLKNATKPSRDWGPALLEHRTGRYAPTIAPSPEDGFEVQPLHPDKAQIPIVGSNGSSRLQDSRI

[2] = Clearance in rat liver microsomes at 0.5 uM incubated up to 30 mins in presence of NADPH by LC-MS/MS method; assay type: ADME, microsome; conditions: read-out: CLH
[3] = Clearance in human liver microsomes at 0.5 uM incubated up to 30 mins in presence of NADPH by LC-MS/MS method; assay type: ADME, microsome; conditions: read-out: CLH
Mus musculus = experiment: In-vivo binding affinity to GlyT1 in mouse assessed as target occupancy in forebrains dosed intraperitoneally using [3H]N-methyl-SSR504734 as radioligand after 1 hr by liquid scintillation counting method; assay type: functional; conditions: ip
In short: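 Mice dosed i.p. at several doses; forebrain homogenates then tested ex vivo for binding of a GlyT1 radioligand to give target occupancy, with ED50 for 50% occupancy estimated across the dose range.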

[4] = Efflux ratio in MDCK2-MDR1 cells at 1 uM incubated fro 1 hr by LC-MS/MS method; assay type: ADME, cell-based, Canis lupus familiaris; conditions: dog, MDCK-MDR1
[5] = target: T2, Sodium- and chloride-dependent glycine transporter 1 (Homo sapiens) (UniProt P48067); experiment: Competitive inhibition of GlyT1c (unknown origin) expressed in Xenopus laevis oocytes clamped at -60 mV assessed as reduction in glycine-induced membrane currents at 300 nM pre-treated with glycine for 1 min followed by compound dosing for 3 mins by two-electrode voltage clamp assay; assay type: cell-based
T2 sequence (whole entry): T1 sequence (P48067 whole entry)
In short: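 Oocytes expressing GlyT1c were stimulated with 10 µM or 3000 µM glycine to evoke transporter current. Compound at 300 nM was added to the glycine solution, and % inhibition of the current was calculated. Mode of inhibition was judged by comparing inhibition at the two glycine levels. Data are mean ± SD, N>4 oocytes.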

[6] = Oral bioavailability in Sprague-Dawley rat at measured after 8 to 24 hrs by LC-MS/MS method; assay type: ADME, organism-based; conditions: in vivo
[7] = Ratio of free drug level in brain to plasma of Sprague-Dawley rat at 2 mg/kg, ip measured after 8 to 24 hrs by LC-MS/MS method; assay type: ADME, organism-based
Cytochrome P450 3A4 = Cytochrome P450 3A4 (Homo sapiens, UniProt P08684); experiment: Inhibition of CYP3A4 in human liver microsomes in presence of NADPH regeneration mixture using luciferin IPA-OH substrate by P450-Glo assay; assay type: ADME
[8] = Oral bioavailability in dog; assay type: ADME, organism-based, Canis lupus familiaris; conditions: in vivo
[9] = target: Voltage-gated inwardly rectifying potassium channel KCNH2 (Homo sapiens, UniProt Q12809); experiment: Inhibition of human ERG
[10] = fCmax in Sprague-Dawley rat brain at 2 mg/kg, ip measured after 8 to 24 hrs by LC-MS/MS method; assay type: ADME, organism-based; conditions: in vivo
[11] = Solubility in water; assay type: physicochemical
[12] = Permeability in MDCK2-MDR1 cells at 1 uM incubated fro 1 hr by LC-MS/MS method; assay type: ADME, cell-based, Canis lupus familiaris; conditions: dog, MDCK-MDR1; read-out: permeability

Sequence of Voltage-gated inwardly rectifying potassium channel KCNH2 (Q12809 whole entry): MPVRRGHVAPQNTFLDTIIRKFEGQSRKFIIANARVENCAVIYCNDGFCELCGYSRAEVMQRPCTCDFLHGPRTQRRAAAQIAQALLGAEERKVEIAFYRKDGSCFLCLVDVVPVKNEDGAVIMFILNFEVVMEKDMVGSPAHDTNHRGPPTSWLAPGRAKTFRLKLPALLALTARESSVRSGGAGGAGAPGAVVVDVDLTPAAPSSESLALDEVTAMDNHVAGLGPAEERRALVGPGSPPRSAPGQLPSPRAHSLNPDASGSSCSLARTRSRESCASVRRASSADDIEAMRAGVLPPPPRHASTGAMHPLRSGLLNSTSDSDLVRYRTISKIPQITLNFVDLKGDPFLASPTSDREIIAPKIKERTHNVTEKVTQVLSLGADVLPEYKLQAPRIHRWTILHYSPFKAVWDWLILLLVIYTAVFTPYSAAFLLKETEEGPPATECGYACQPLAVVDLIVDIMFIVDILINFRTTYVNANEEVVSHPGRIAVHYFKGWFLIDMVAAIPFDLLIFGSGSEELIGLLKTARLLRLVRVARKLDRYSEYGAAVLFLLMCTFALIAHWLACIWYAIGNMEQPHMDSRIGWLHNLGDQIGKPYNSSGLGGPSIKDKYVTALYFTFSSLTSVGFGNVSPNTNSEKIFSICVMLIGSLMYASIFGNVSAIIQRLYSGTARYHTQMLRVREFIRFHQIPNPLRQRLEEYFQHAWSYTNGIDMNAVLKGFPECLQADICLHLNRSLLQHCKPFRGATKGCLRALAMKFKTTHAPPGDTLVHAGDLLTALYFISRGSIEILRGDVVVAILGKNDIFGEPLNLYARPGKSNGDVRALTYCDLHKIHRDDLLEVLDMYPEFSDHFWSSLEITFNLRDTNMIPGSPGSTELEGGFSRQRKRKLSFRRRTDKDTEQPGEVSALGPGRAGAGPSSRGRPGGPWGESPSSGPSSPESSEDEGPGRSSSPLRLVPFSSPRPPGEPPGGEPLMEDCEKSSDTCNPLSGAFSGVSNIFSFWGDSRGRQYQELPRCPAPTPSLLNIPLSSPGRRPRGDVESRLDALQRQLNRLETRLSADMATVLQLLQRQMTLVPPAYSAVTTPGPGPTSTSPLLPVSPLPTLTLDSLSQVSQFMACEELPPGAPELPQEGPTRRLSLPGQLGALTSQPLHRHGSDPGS
Sequence of Cytochrome P450 3A4 (P08684 whole entry): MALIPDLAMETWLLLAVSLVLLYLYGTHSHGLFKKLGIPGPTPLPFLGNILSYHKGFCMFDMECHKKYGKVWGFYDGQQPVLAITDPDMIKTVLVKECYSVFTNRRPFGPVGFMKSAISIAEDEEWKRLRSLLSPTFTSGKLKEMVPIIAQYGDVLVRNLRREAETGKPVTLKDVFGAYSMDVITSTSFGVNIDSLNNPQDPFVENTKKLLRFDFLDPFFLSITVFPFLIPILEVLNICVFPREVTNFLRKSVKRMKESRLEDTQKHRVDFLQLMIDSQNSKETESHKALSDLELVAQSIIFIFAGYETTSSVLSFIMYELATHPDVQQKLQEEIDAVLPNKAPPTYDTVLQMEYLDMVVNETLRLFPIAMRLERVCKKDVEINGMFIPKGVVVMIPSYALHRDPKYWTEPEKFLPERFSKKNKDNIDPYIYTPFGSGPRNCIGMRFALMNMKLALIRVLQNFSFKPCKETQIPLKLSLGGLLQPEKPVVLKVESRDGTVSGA

Ki [1] [nM] | microsomal CLint at 0.5 µM [2] [µL/min/mg] | microsomal CLint at 0.5 µM [3] [µL/min/mg] | SMILES | ED50 (Mus musculus) [mg/kg] | other results
1.1 |  |  | Cn1cnc(S(=O)(=O)NCCOc2ccc3c(c2)[C@@H](Cc2ccc(Cl)cc2)[C@@H](N)CC3)c1 (relative stereo) |  | 
660 | 40 | 78 | N[C@H]1CCc2ccc(OCCNS(=O)(=O)c3ccccc3)cc2[C@H]1Cc1ccc(Cl)c(Cl)c1 |  | 
5.7 | 25 | 92 | N[C@H]1CCc2ccc(OCCNS(=O)(=O)CC3CC3)cc2[C@H]1Cc1ccc(Cl)c(Cl)c1 (relative stereo) | 14 | 
2.6 | 10 | 36 | Cn1cnc(S(=O)(=O)NCCOc2ccc3c(c2)[C@@H](Cc2ccc(Cl)c(Cl)c2)[C@@H](N)CC3)c1 (relative stereo) | > 20 | 
136 | 35 | 173 | CCCCS(=O)(=O)NCCOc1ccc2c(c1)[C@@H](Cc1ccc(Cl)c(Cl)c1)[C@@H](N)CC2 (relative stereo) |  | 
32 | 49 | 55 | N[C@H]1CCc2ccc(OCCNS(=O)(=O)C3CCC3)cc2[C@H]1Cc1ccc(Cl)c(Cl)c1 (relative stereo) |  | 
1.5 |  |  | Cn1cnc(S(=O)(=O)NCCOc2ccc3c(c2)[C@@H](Cc2cccc(Cl)c2)[C@@H](N)CC3)c1 (relative stereo) | 15 | 
141 | 39 | 25 | CS(=O)(=O)NCCOc1ccc2c(c1)[C@@H](Cc1ccc(Cl)c(Cl)c1)[C@@H](N)CC2 (relative stereo) |  | 
163 | 95 | 99 | N[C@H]1CCc2ccc(OCCNS(=O)(=O)c3cccs3)cc2[C@H]1Cc1ccc(Cl)c(Cl)c1 (relative stereo) |  | 
35 | 17 | 95 | CCCS(=O)(=O)NCCOc1ccc2c(c1)[C@@H](Cc1ccc(Cl)c(Cl)c1)[C@@H](N)CC2 (relative stereo) |  | inhibition [5]: Active; bioavailability [6]: 31%; Kp uu [7]: 0.05; IC50 (Cytochrome P450 3A4): > 10000 nM
1.2 | 49 | 44 | Cn1cc(S(=O)(=O)NCCOc2ccc3c(c2)[C@@H](Cc2ccc(Cl)c(Cl)c2)[C@@H](N)CC3)cn1 (relative stereo) | > 20 | fCmax [10]: 0.2 nM
1.2 |  |  | Cn1cnc(S(=O)(=O)NCCOc2ccc3c(c2)[C@@H](Cc2cc(F)cc(Cl)c2)[C@@H](N)CC3)c1 (relative stereo) |  | 

The remaining lines, values behind:

SMILES | Ki [1] [nM] | microsomal CLint at 0.5 µM [2] [µL/min/mg] | microsomal CLint at 0.5 µM [3] [µL/min/mg] | ED50 (Mus musculus) [mg/kg] | other results
Cn1cnc(S(=O)(=O)NCCOc2ccc3c(c2)[C@@H](Cc2cccc(C(F)(F)F)c2)[C@@H](N)CC3)c1 (relative stereo) | 0.8 |  |  |  | 
Cn1cnc(S(=O)(=O)NCCOc2ccc3c(c2)[C@@H](Cc2ccccc2Cl)[C@@H](N)CC3)c1 (relative stereo) | 75 |  |  |  | 
Cn1cnc(S(=O)(=O)NCCOc2ccc3c(c2)[C@@H](Cc2ccccc2)[C@@H](NCC(F)(F)F)CC3)c1 (relative stereo) | 69 | 125 | 69 |  | efflux ratio at 1 h, 1 µM [4]: 1.4
CCCS(=O)(=O)NC1CN(c2ccc3c(c2)[C@@H](Cc2ccccc2)[C@@H](N2CCC2)CO3)C1 (relative stereo) | 44 | 66 | < 23 |  | efflux ratio at 1 h, 1 µM [4]: 0.9
Cn1cnc(S(=O)(=O)NCCOc2ccc3c(c2)[C@@H](Cc2ccccc2)[C@@H](N)CC3)c1 (relative stereo) | 3.6 |  |  |  | 
CCCS(=O)(=O)NCCOc1ccc2c(c1)C(C1(c3ccc(Cl)cc3)CCC1)NCC2 (stereo not drawn) | 3 | 450 | 620 |  | inhibition [5]: Active; bioavailability [6]: 7%; Kp uu [7]: 0.54; IC50 (Cytochrome P450 3A4): 620 nM
O=S(=O)(CC1CC1)NCCOc1ccc2c(c1)[C@@H](Cc1ccccc1)[C@@H](N1CCC1)CO2 (relative stereo) | 940 | 239 | 940 |  | 
CCCS(=O)(=O)NCc1ccc2c(c1)[C@@H](Cc1ccccc1)[C@@H](NC)CC2 (relative stereo) |  |  |  | 2 | 
Cn1cnc(S(=O)(=O)NCc2ccc3c(c2)[C@@H](Cc2ccccc2)[C@@H](N2CCC2)CC3)c1 (relative stereo) | 3 |  |  | 1.8 | bioavailability [6]: 51%; bioavailability [8]: 75%
O=S(=O)(CC1CC1)NC1CN(c2ccc3c(c2)[C@@H](Cc2ccccc2)[C@@H](N2CCC2)CO3)C1 (relative stereo) | 18 | 130 | < 23 |  | efflux ratio at 1 h, 1 µM [4]: 1; IC50 [9]: 11400 nM
O=S(=O)(CC1CC1)NCCOc1ccc2c(c1)[C@@H](Cc1ccccc1)[C@@H](N1CCC1)CC2 | 2.6 | 137 | 113 | 0.5 | bioavailability [6]: 8%; Kp uu [7]: 0.8; fCmax [10]: 9.9 nM; efflux ratio at 1 h, 1 µM [4]: 1.6; IC50 [9]: 80 nM
Cn1cnc(S(=O)(=O)NCCOc2ccc3c(c2)[C@@H](Cc2ccccc2)[C@@H](N2CCCC2)CC3)c1 | 1.2 |  |  | 1.6 | bioavailability [6]: 29%; fCmax [10]: 2 nM; bioavailability [8]: 49%; solubility [11]: > 1000 µg/mL; Papp at 1 h, 1 µM [12]: 17 ×10⁻⁶ cm/s; efflux ratio at 1 h, 1 µM [4]: 7.2
CN[C@H]1CCc2ccc(OCCNS(=O)(=O)CC3CC3)cc2[C@H]1Cc1ccccc1 | 1.2 |  |  | 1.4 | bioavailability [6]: 22%; fCmax [10]: 2.3 nM
CCCS(=O)(=O)NCc1ccc2c(c1)[C@@H](Cc1ccccc1)[C@@H](N1CCC1)CC2 (relative stereo) |  | 302 | 122 |  | 
CCCS(=O)(=O)N[C@@H]1CCN(c2ccc3c(c2)[C@@H](Cc2ccccc2)[C@@H](N2CCC2)CC3)C1=O | 28 | 33 | < 23 |  | efflux ratio at 1 h, 1 µM [4]: 1.6; IC50 [9]: 4500 nM
Oc1ccc2c(c1)C(C1(c3ccc(Cl)cc3)CCC1)NCC2 (stereo not drawn) | 124 | 343 | 130 |  | inhibition [5]: Active; bioavailability [6]: < 1%; IC50 (Cytochrome P450 3A4): > 10000 nM
CCCS(=O)(=O)NC1CN(c2ccc3c(c2)[C@@H](Cc2ccccc2)[C@@H](N2CCC2)CC3)C1 | 2.6 | 42 | < 23 |  | efflux ratio at 1 h, 1 µM [4]: 1.4; IC50 [9]: 6800 nM
Cn1cnc(S(=O)(=O)NCCOc2ccc3c(c2)[C@@H](Cc2ccccc2)[C@@H](N2CCC2)CO3)c1 | 3.3 | 37 | 277 |  | efflux ratio at 1 h, 1 µM [4]: 3.5
